Measurements reported in ChEMBL document CHEMBL2321840, “Synthesis and structure-activity relationships of indazole arylsulfonamides as allosteric CC-chemokine receptor 4 (CCR4) antagonists” (J Med Chem, 2013).
Values after ≈ are worked out from the molar mass of the structure shown.

Legend:
Canis familiaris [1] = assay: Volume of distribution at steady state in Beagle dog at 0.5 mg/kg, iv; assay type: ADME, organism-based, Canis lupus familiaris; parameters: dose 0.5 mg/kg, route intravenous; details: in vivo
[2] = Plasma protein binding in human by equilibrium dialysis technique; assay type: ADME, cell-free; details: read-out: PPB (converted)
In short: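 Rapid equilibrium dialysis in CD rat, beagle dog or human plasma, with compound at a nominal 1 μg/mL; n = 3.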

[3] = biological target: T1, C-C chemokine receptor type 4 (Homo sapiens, UniProt P51679); assay: Antagonist activity at CCR4 receptor in human whole blood assessed as F-actin polymerization after 30 mins by FACS-based flow cytometric analysis; details: read-out: pA2 (converted)
T1 sequence (P51679 whole entry): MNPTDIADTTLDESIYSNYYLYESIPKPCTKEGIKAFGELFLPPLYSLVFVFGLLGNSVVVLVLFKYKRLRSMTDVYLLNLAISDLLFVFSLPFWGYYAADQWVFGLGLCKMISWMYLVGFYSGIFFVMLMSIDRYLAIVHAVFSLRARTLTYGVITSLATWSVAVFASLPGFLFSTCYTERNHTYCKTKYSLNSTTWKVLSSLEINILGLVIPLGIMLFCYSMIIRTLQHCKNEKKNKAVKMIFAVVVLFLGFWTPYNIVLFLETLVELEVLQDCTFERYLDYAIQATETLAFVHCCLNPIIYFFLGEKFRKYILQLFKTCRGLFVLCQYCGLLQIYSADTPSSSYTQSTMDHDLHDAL

[4] = Kinetic solubility of the compound by chemiluminescent nitrogen detection assay; assay type: physicochemical; details: read-out: Kinetic_solubility
[5] = Lipophilicity, log D of the compound by chromatographic analysis; assay type: physicochemical
In short: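 Chromatographic log D measured at pH 7.4.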

[6] = biological target: T1, C-C chemokine receptor type 4; assay: Antagonist activity at human recombinant CCR4 receptor expressed in CHO cell membranes by [35S]GTPgammaS binding assay; assay type: functional
[7] = Volume of distribution at steady state in CD rat at 1 mg/kg, iv and 1 mg/kg, po; assay type: ADME, organism-based; details: in vivo, read-out: Vdss
In short: (§1)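 CD rat pharmacokinetics, with compounds given as solutions in DMSO–PEG200–H₂O (5:45:50); one analogue used a 10:40:50 ratio.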

[8] = Oral bioavailability in CD rat at 1 mg/kg; assay type: ADME, organism-based; details: in vivo; in short: as §1
Canis familiaris [9] = species on record: Canis familiaris; details: dog, in vivo, iv, 0.5 mg/kg
in vivo [10] = details: CD, rat, iv, 1 mg/kg
in vivo [11] = details: CD, rat, iv, 1 mg/kg; remark: listed apart in the source
[12] = Equilibrium solubility of the compound in fed-state simulated intestinal fluid at pH 6.5 after 24 hrs by HPLC analysis; assay type: physicochemical
In short: (§2)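 Solid compound was equilibrated 24 h in the stated medium: water, SGF pH 1.6, FeSSIF pH 6.5, FaSSIF pH 6.5 or saline. Dissolved compound was quantified by HPLC.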

[13] = Equilibrium solubility of the compound in fasted-state simulated intestinal fluid at pH 6.5 after 24 hrs by HPLC analysis; assay type: physicochemical; in short: as §2
[14] = Equilibrium solubility of the compound in water after 24 hrs by HPLC analysis; assay type: physicochemical; in short: as §2
[15] = Equilibrium solubility of the compound in simulated gastric fluid at pH 1.6 after 24 hrs by HPLC analysis; assay type: physicochemical; in short: as §2

Row | SMILES | Vdss (Canis familiaris [1]) | fraction unbound [2] | Kb [3] | solubility kinetic [4] | chromatographic logD [5] | IC50 [6] | Vd [7] | bioavailability [8] | t1/2 (Canis familiaris [9]) | clearance (in vivo [10]) | half-life (in vivo [11]) | solubility thermodynamic at 24 h [12] | solubility thermodynamic at 24 h [13] | solubility thermodynamic at 24 h [14] | solubility thermodynamic at 24 h [15]
1 | COc1cccc2c1c(NS(=O)(=O)c1ccc(Cl)s1)nn2Cc1cccc(CNC(=O)[C@@H]2CCCCN2)c1 | 11 L/kg | 0.078 | 126 nM | ≥ 220 µg/mL | 3.3 | 15.8 nM | 2.6 L/kg | < 1% | 0.95 h | 29 mL/min/kg | 3 h | – | – | – | –
2 | COc1cc(F)cc2c1c(NS(=O)(=O)c1ccc(Cl)s1)nn2Cc1cccc(CNC(=O)C(C)(C)O)c1 | – | – | 631 nM | ≥ 198 µg/mL | 4.2 | 15.8 nM | 1.5 L/kg | 90% | – | 19 mL/min/kg | 1.8 h | 33 µg/mL (≈ 58.2 µM) | 36 µg/mL (≈ 63.5 µM) | 32 µg/mL (≈ 56.4 µM) | 1 µg/mL (≈ 1.76 µM)
